Results as given in ChEMBL document CHEMBL1132294, “Derivatives of the new ring system indolo[1,2-c]benzo[1,2,3]triazine with potent antitumor and antimicrobial activity” (J Med Chem, 1999).
pIC50: −log10 of the molar value. ≈ marks a conversion by molar mass, not a printed value.

Experiments:
MT4 = experiment: Antitumor activity was evaluated against leukemia cell line MT-4(human CD4+ T cells expressing the TAT gene of HTLV-1).; format: functional, cell-based
Procedure, shortened: (§1)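 Exponentially growing leukemia/lymphoma cells resuspended at 1×10⁵ cells/mL in RPMI with serial drug dilutions. Viability by MTT after 4 days at 37 °C. Concentration giving 50% growth inhibition versus untreated controls found by linear regression. Mean of at least three experiments.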

HeLa = experiment: Antitumor activity was evaluated against human cervix carcinoma cell line HeLa.; format: functional, cell-based
Procedure, shortened: (§2)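 Solid-tumour and KB lines: exponentially growing cells seeded at 5×10⁴ cells/mL, allowed to adhere 16 h, then serial drug dilutions added. Viability by MTT after 4 days. Growth expressed as % of untreated controls, 50% inhibitory concentration by linear regression. Untreated cells undergo at least three rounds of multiplication.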

Candida parapsilosis [1] = experiment: Antimycotic activity against Candida parapsilosis was evaluated. MIC was defined as compound concentration at which no macroscopic signs of fungal growth were detected.; format: functional; conditions: Lodderomyces parapsilosis
Procedure, shortened: (§3)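 Yeast inocula from 30 h Sabouraud dextrose broth cultures at 37 °C, diluted to 5×10³ cells/mL. Dermatophyte inocula from 5-day cultures, homogenized and diluted to 0.05 OD₅₉₀/mL. Inocula added to medium with serial dilutions, incubated at 37 °C, read visually at 2 days (yeast) or 3 days (dermatophytes). Mean of at least three experiments.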

Candida albicans = experiment: Antimycotic activity against Candida albicans was evaluated as minimum inhibitory concentration of compound at which no macroscopic signs of fungal growth were detected; format: functional; procedure, shortened: as §3
5637 = experiment: Antitumor activity was evaluated against human bladder carcinoma cell line 5637.; format: functional, cell-based; procedure, shortened: as §2
CCRF-CEM = experiment: Antitumor activity was evaluated against leukemia cell line CCRF-CEM(human acute T lymphoblastic leukemia).; format: functional, cell-based
Procedure, shortened: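 Exponentially growing leukemia/lymphoma cells resuspended at 1×10⁵ cells/mL in RPMI with serial drug dilutions. Viability by MTT after 4 days at 37 °C. Mean of at least three experiments.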

[2] = test system: Mycolicibacterium smegmatis; experiment: Antibacterial activity was evaluated against Mycobacterium smegmatis; format: functional
Procedure, shortened: (§4)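 Mycobacterial suspension (turbidity of 1 McFarland standard, 10⁸ CFU/mL) added to Middlebrook 7H9 with 0.5% glycerol, 10% OADC and serial compound dilutions. Incubated at 37 °C, 1 day for M. smegmatis and M. fortuitum, 9 days for MAC. Viable mycobacteria counted by MTT. MIC given as mean of at least three separate experiments.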

[3] = test system: Mycobacterium tuberculosis; experiment: Antibacterial activity was evaluated against Mycobacterium tuberculosis (ATCC); format: functional
Procedure, shortened: (§5)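 Broth microdilution in Middlebrook 7H9 with 0.5% glycerol and 10% OADC, containing serial concentrations of compound (diluted in medium from a DMSO solution). Plates were incubated 9 days at 37 °C, and viable bacteria were read by MTT. MIC is the mean of at least three separate experiments.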

Salmonella = experiment: Antibacterial activity was evaluated against salmonella.; format: functional
Procedure, shortened: (§6)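 Recent clinical isolates grown in nutrient broth, pH 7.2, inoculum 10³ bacterial cells/tube, with serial compound dilutions. […] Mean of at least three separate experiments.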

MOLT-4 = experiment: Antitumor activity was evaluated against leukemia cell line MOLT-4(human acute T lymphoblastic leukemia); format: functional, cell-based; procedure, shortened: as §1
Streptococcus = experiment: Antibacterial activity was evaluated against streptococcus.; format: functional; procedure, shortened: as §6
Trichophyton benhamiae = experiment: Antimycotic activity against Trichophyton mentagrophytes was evaluated. MIC was defined as compound concentration at which no macroscopic signs of fungal growth were detected.; format: functional, Arthroderma benhamiae; procedure, shortened: as §3
ACHN = experiment: Antitumor activity was evaluated against human renal adenocarcinoma cell line ACHN.; format: functional, cell-based; procedure, shortened: as §2
HT-29 = experiment: Antitumor activity was evaluated against human colon adenocarcinoma cell line HT-29.; format: functional, cell-based; procedure, shortened: as §2
L1210 = experiment: Antitumor activity was evaluated against leukemia cell line L1210 (mouse leukemia).; format: functional, cell-based; procedure, shortened: as §1
CCRF-SB = experiment: Antitumor activity was evaluated against leukemia cell line CCRF-SB(human acute B lymphoblastic leukemia).; format: functional, cell-based; procedure, shortened: as §1
Staphylococcus = experiment: Antibacterial activity was evaluated against staphylococcus; format: functional; procedure, shortened: as §6
IMR-32 = experiment: Antitumor activity was evaluated against human neuroblastoma cell line IMR-32.; format: functional, cell-based; procedure, shortened: as §2
[4] = test system: Mycobacterium tuberculosis; experiment: Antibacterial activity was evaluated against Mycobacterium tuberculosis (clinical isolate 1104); format: functional; procedure, shortened: as §5
Aspergillus fumigatus = experiment: Antimycotic activity against Aspergillus fumigatus was evaluated as compound minimum inhibitory concentration at which no macroscopic signs of fungal growth were detected.; format: functional
Mycobacterium = experiment: Antibacterial activity was evaluated against MAC (Mycobacterium Avium Complex ); format: functional; procedure, shortened: as §4
Candida tropicalis = experiment: Antimycotic activity against Candida paratropicalis was evaluated. MIC was defined as compound concentration at which no macroscopic signs of fungal growth were detected.; format: functional; procedure, shortened: as §3
Cryptococcus neoformans = experiment: Antimycotic activity against Cryptococcus neoformans was evaluated. MIC was defined as compound concentration at which no macroscopic signs of fungal growth were detected.; format: functional; procedure, shortened: as §3
WIL2-NS = experiment: Antitumor activity was evaluated against lymphoma cell line Wil2-NS (human splenic B lymphoblastoid cells).; format: functional, cell-based; procedure, shortened: as §1
Shigella = experiment: Antibacterial activity was evaluated against shigella.; format: functional; procedure, shortened: as §6
[5] = test system: Mycolicibacterium fortuitum; experiment: Antibacterial activity was evaluated against Mycobacterium fortuitum.; format: functional; procedure, shortened: as §4
CHO-K1 = experiment: Antitumor activity was evaluated against Chinese hamster ovary carcinoma cell line CHO-K1.; format: functional, cell-based; conditions: Cricetulus griseus; procedure, shortened: as §2
Homo sapiens [6] = species: Homo sapiens; experiment: In vitro Antiproliferative activity against peripheral blood lymphocytes (PBL) after stimulating PBL with PHA and then resuspending in IL-2-containing medium in the presence of compound.; format: functional
Procedure, shortened: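 PBL from HIV-negative donors, isolated on Ficoll-Hypaque and rested overnight. Stimulated with PHA 2.5 μg/mL for 24 h, diluted to 1×10⁵ cells/mL in medium with PHA, IL-2 50 U/mL and compound. Viable cells counted after 6 days. Mean ±SD of three experiments.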

Lymphoblastoid cell = experiment: Cytotoxicity was evaluated against lymphoblastoid cell line.; format: functional; conditions: Homo sapiens
Candida parapsilosis [7] = experiment: Antimycotic activity against Candida parapsilosis was evaluated as compound concentration at which no macroscopic signs of fungal growth were detected; format: functional; conditions: Lodderomyces parapsilosis; procedure, shortened: as §3
Homo sapiens [8] = species: Homo sapiens; experiment: In vitro Antiproliferative activity against peripheral blood lymphocytes (PBL) by treating PBL with compound for 3 days, then stimulating with PHA and then resuspending in compound free medium.; format: functional; conditions: 72 h
Procedure, shortened: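 Resting donor PBL held at 1×10⁶ cells/mL and treated with compound for up to 3 days, then washed. Stimulated with PHA for 24 h, diluted to 1×10⁵ cells/mL in drug-free medium with PHA and IL-2. Viability read after 6 days at 37 °C. Mean ±SD of three experiments.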

## O=Nc1c2ccccc2n2nnc3ccccc3c12
MT4
  pIC50: 5.85
HeLa
  pIC50: 5.00
Candida parapsilosis [1]
  MIC: 19 µM (≈ 4.72 µg/mL)
Candida albicans
  MIC: 19 µM (≈ 4.72 µg/mL)
5637
  pIC50: 5.38
CCRF-CEM
  pIC50: 5.15
[2]
  MIC: 2.5 µM (≈ 0.621 µg/mL)
[3]
  MIC: 4.6 µM (≈ 1.14 µg/mL)
Salmonella
  MIC: 25 µM (≈ 6.21 µg/mL)
MOLT-4
  pIC50: 5.64
Streptococcus
  MIC: 0.8 µM (≈ 0.199 µg/mL)
Trichophyton benhamiae
  MIC: 9.4 µM (≈ 2.33 µg/mL)
ACHN
  pIC50: 4.92
HT-29
  pIC50: 4.30
L1210
  pIC50: 4.92
CCRF-SB
  pIC50: 5.13
Staphylococcus
  MIC: 0.8 µM (≈ 0.199 µg/mL)
IMR-32
  pIC50: 5.48
[4]
  MIC: 7.4 µM (≈ 1.84 µg/mL)
Aspergillus fumigatus
  MIC: 19 µM (≈ 4.72 µg/mL)
Mycobacterium
  MIC: 1.2 µM (≈ 0.298 µg/mL)
Candida tropicalis
  MIC: 19 µM (≈ 4.72 µg/mL)
Cryptococcus neoformans
  MIC: 3.1 µM (≈ 0.77 µg/mL)
WIL2-NS
  pIC50: 5.36
Shigella
  MIC: 25 µM (≈ 6.21 µg/mL)
[5]
  MIC: > 5 µM
CHO-K1
  pIC50: 4.35

## Cc1ccc2nnn3c4ccccc4c(N=O)c3c2c1
MT4
  pIC50: 5.89
HeLa
  pIC50: 5.02
Homo sapiens [6]
  CC50: 0.5 µM
Lymphoblastoid cell
  CC50: 0.9 µM
Candida albicans
  MIC: > 200 µM
5637
  pIC50: 5.72
CCRF-CEM
  pIC50: 6.30
[2]
  MIC: > 5 µM
[3]
  MIC: 9.3 µM (≈ 2.44 µg/mL)
Salmonella
  MIC: > 200 µM
MOLT-4
  pIC50: 6.30
Streptococcus
  MIC: 0.8 µM (≈ 0.21 µg/mL)
Trichophyton benhamiae
  MIC: > 200 µM
ACHN
  pIC50: 5.06
HT-29
  pIC50: 5.51
L1210
  pIC50: 5.77
CCRF-SB
  pIC50: 6.15
Staphylococcus
  MIC: 0.4 µM (≈ 0.105 µg/mL)
IMR-32
  pIC50: 5.55
[4]
  MIC: 9.2 µM (≈ 2.41 µg/mL)
Aspergillus fumigatus
  MIC: > 200 µM
Mycobacterium
  MIC: 5 µM (≈ 1.31 µg/mL)
Candida tropicalis
  MIC: > 200 µM
Cryptococcus neoformans
  MIC: > 200 µM
WIL2-NS
  pIC50: 6.10
Candida parapsilosis [7]
  MIC: > 200 µM
Shigella
  MIC: > 200 µM
[5]
  MIC: > 5 µM
Homo sapiens [8]
  CC50: 0.6 µM
CHO-K1
  pIC50: 5.19

## COc1ccc2c(c1)c(N=O)c1c3ccccc3nnn21
MT4
  pIC50: 5.96
HeLa
  pIC50: 4.96
Candida albicans
  MIC: > 200 µM
5637
  pIC50: 5.22
CCRF-CEM
  pIC50: 5.14
[2]
  MIC: > 5 µM
[3]
  MIC: 5.3 µM (≈ 1.47 µg/mL)
Salmonella
  MIC: > 200 µM
MOLT-4
  pIC50: 5.89
Streptococcus
  MIC: 0.1 µM (≈ 0.0278 µg/mL)
Trichophyton benhamiae
  MIC: > 200 µM
ACHN
  pIC50: 4.85
HT-29
  pIC50: < 4.30
L1210
  pIC50: 4.89
CCRF-SB
  pIC50: 5.30
Staphylococcus
  MIC: 0.2 µM (≈ 0.0557 µg/mL)
IMR-32
  pIC50: 5.64
[4]
  MIC: 4.5 µM (≈ 1.25 µg/mL)
Aspergillus fumigatus
  MIC: > 200 µM
Mycobacterium
  MIC: 2.5 µM (≈ 0.696 µg/mL)
Candida tropicalis
  MIC: > 200 µM
Cryptococcus neoformans
  MIC: > 200 µM
WIL2-NS
  pIC50: 5.43
Candida parapsilosis [7]
  MIC: > 200 µM
Shigella
  MIC: > 200 µM
[5]
  MIC: > 5 µM
CHO-K1
  pIC50: < 4.30
